# Results of several laboratories.
# Protocols differ between the studies behind these lines. pEC50, pIC50, pKd, pKi: −log10 of the molar value.
# Target: D(2) dopamine receptor (DRD2, Homo sapiens, UniProt P14416)
Structure (SMILES),test,quantity,result
CCc1nc2cc(OCCCCN3CCN(c4cccc(Cl)c4Cl)CC3)ccc2s1,"cAMP, agonist, luciferase",pEC50,7.01
Oc1cccc(CCC2=NCCN2Cc2ccccc2)c1,"ligand displacement, radioligand",pKi,< 5.00
CCOCc1nc(O)c(-c2nnc(Cc3ccc(Cl)cn3)o2)c(O)c1-c1c(OC)cccc1OC,"ligand displacement, radioligand",pIC50,< 4.52
CCO[C@H]1CCN(Cc2c(OC)cc(C)c3[nH]ccc23)[C@H](c2ccc(C(=O)O)cc2)C1,cell-free assay,pKd,< 4.52
COc1ccc2c(c1)C(=O)N(CCCN1CCN(c3ccccc3OC)CC1)C2,"ligand displacement, radioligand",pKi,5.82
CC(C)c1nc2cc(OCCCCN3CCN(c4cccc5c4OCCN5)CC3)ccc2s1,"β-arrestin recruitment, agonist",pEC50,7.80
CCN(CC)c1ccc(C2Nc3ccc(C(=O)c4ccccc4)cc3NC3=C2C(=O)CC(C)(C)C3)cc1 (centres unmarked),"cell-free assay, radioligand",pKi,< 5.00
FC(F)(F)c1nc2cc(OCCCCN3CCN(c4cccc(Cl)c4Cl)CC3)ccc2s1,"cAMP, agonist, luciferase",pEC50,6.85
CNC(=O)[C@@]12C[C@@H]1[C@@H](n1cnc3c(NC)nc(C#Cc4cccs4)nc31)[C@H](O)[C@@H]2O,"cell-free assay, radioligand",pKi,< 5.00
O=C1c2ccccc2CCN1CCCCN1CCN(c2ccccn2)CC1,"ligand displacement, radioligand",pKi,6.09
Oc1cccc(CCC2=NCCN2CCc2ccccc2)c1,"ligand displacement, radioligand",pKi,< 5.00
O=C1c2ccccc2CCN1CCCCN1CCN(c2cccc(Cl)c2Cl)CC1,"ligand displacement, radioligand",pKi,7.85
CCCCN1CCC(COC(=O)c2ccc(N)c(OCF)c2)CC1,"cell-free assay, radioligand",pKi,< 5.00
COc1ccc(CCC2=NCCN2CCc2ccccc2)cc1,"ligand displacement, radioligand",pKi,< 5.00
